EBI2 antag = antagonists of human EBI2 receptor; inhibition, % at 5 µM; EBI2 beta-arrestin recruitment, luminescence, 7a,25-OHC stimulated; 360,000 tested, 0.81% active; P32249; in the data active = inhibition above about 38%;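 also: enzyme fragment complementation signal reports receptor beta-arrestin coupling in cells; 0% = agonist plus DMSO wells and 100% = wells without agonist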
Exocytosis inh = blocks lytic granule exocytosis; AID 651702; 360,000 tested, 0.66% active; TALL-104 LAMP-1 surface exposure, flow cytometry; cells stimulated with thapsigargin and PMA; inhibition, % at 10 µM;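 active = inhibition above about 55%, limit read from the data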
Myeloid diff 2 = promotes myeloid progenitor differentiation. 360,000 tested, 1% active. AID 624256. calls only at 10 µM. ER-HoxA9 myeloid progenitors, lysozyme-GFP differentiation, flow cytometry;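 active = normalized GFP-positive differentiation at or above the plate's own cutoff, the solvent-only control mean plus 3 SD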;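 also: cells exposed to compound for four days before flow analysis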
MC4R ag barr = agonists of human melanocortin 4 receptor (MC4R) beta-arrestin; P32245; U2OS MC4R beta-arrestin complementation, luminescence; percent of melanotan II response, DMSO zero; activation, % at 8.9 µM; 360,000 tested, 0.98% active; AID 540308;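 active = activation above a per-plate cutoff, the mean activation of sample wells on that plate plus 3 SD, cut at about 8% in these data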
Target sequence (P32245 whole entry, looked up): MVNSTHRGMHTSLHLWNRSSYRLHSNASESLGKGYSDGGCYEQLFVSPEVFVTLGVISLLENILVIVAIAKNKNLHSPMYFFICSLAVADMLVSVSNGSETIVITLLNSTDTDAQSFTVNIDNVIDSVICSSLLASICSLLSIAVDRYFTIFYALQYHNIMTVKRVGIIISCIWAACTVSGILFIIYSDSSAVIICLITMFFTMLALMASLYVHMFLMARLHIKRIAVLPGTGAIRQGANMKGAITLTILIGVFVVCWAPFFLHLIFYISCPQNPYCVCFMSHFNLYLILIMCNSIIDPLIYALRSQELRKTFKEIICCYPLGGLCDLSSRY
MC4R antag cAMP = antagonists of human melanocortin 4 receptor (MC4R); P32245; 360,000 tested, 0.48% active; MC4R-expressing cells, MTII-stimulated cAMP, LANCE TR-FRET; inhibition, % at 6.5 µM; AID 540295;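 active = inhibition above its plate's cutoff, the mean of tested wells on that plate plus 3 SD, cut at about 29% in these data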;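 also: 0% = Melanotan II alone and 100% = Melanotan II plus saturating MCL0020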
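Assay system: U2OS-MC4R stable cell line; Also added: Melanotan II; Technique: Eu-cAMP/anti-cAMP TR-FRET, emission 671 nm; Times: 30-min compound, 1-h challenge, 1-h detection, room temperature.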
MC4R barr ag = human MC4R beta-arrestin agonism confirmation; shares compounds with MC4R ag barr; U2OS MC4R beta-arrestin recruitment, luminescence; scaled DMSO 0%, Melanotan II 100%; activation, % at 8.9 µM; 2,400 tested, 31% active;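 active = mean activation across replicates above the hit cutoff set in the earlier primary screen, cut at about 8% in these data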
MOR-DOR barr ag = activates mu-delta opioid heterodimer, MC4R agonist counter-screen | shares compounds with MC4R ag barr | U2OS PathHunter beta-arrestin, beta-gal luminescence; percent of deltorphin B response, DMSO zero | activation, % at 9.2 µM | 2,400 tested, 5.8% active;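 active = mean activation across replicates exceeds the hit threshold derived in the earlier primary screen, cut at about 18% in these data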;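 also: 100% = deltorphin B at 0.9 µM final and 0% = DMSO alone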
* hit, by the source's call; i = inactive; . = no result given; + = active, no number. A selection: hits, their analogues and other compounds. The true share with any hit is near 3.7%.

SMILES	EBI2 antag	Exocytosis inh	Myeloid diff 2	MC4R ag barr	MC4R antag cAMP	MC4R barr ag	MOR-DOR barr ag
C=CCNC(=O)c1ccc(C2SCC(=O)N2Cc2ccccc2)cc1 (centres undefined)	4.7	-5.5	i	-2.8	-3.4	.	.
Cc1cccc(C(=O)Oc2ccc(/C=N/NC(=O)c3ccc(O)cc3)cc2)c1	-13.9	38.3	i	16.3*	0.4	5.6	3.4
O=C(CCC(=O)OCC(F)(F)C(F)F)Nc1ccccc1F	-1.6	-0.2	i	-1.4	6.7	.	.
O=C(NCC(O)c1ccccc1)c1cccs1 (centres undefined)	-7.4	-0.9	i	0.6	16.2	.	.
CC(C)c1ccc(NC(=O)CSc2ncccc2C(=O)Oc2cccc([N+](=O)[O-])c2)cc1	-13.9	-2.7	i	19.6*	-14.2	17.0*	1.6
COc1ccc2cc(C(=O)C3CCCN(C(=O)/C=C/c4ccccn4)C3)ccc2c1 (centres undefined)	-5.2	-4.0	i	1.8	21.1	.	.
O=C(c1ccccn1)N1CCN(S(=O)(=O)c2ccc3ccccc3c2)CC1	5.3	-2.1	i	0.0	7.7	.	.
COc1cc(NC(=O)CNc2cccc(S(=O)(=O)N3CCOCC3)c2)cc(OC)c1	8.7	1.4	i	-0.2	-1.5	.	.
COc1ccc(/C=N/NC(=S)Nc2cc(C(F)(F)F)ccc2Cl)cc1	19.3	-16.7	i	24.4*	-7.9	1.7	4.2
CC(C)c1ccc(NC(=O)COC(=O)/C=C/c2cccc([N+](=O)[O-])c2)cc1	-11.8	1.6	i	16.0*	0.7	0.6	2.8
CC(C)(C)c1ccccc1NC(=O)Nc1nc(C(N)Cc2ccc(F)cc2)cs1 (centres undefined)	1.0	17.8	i	10.8*	6.7	8.0	13.3
Cc1nc(C(=O)N2CCc3c([nH]c4ccccc34)C2c2ccccn2)cs1 (centres undefined)	0.4	0.1	i	-2.8	-4.4	.	.
CCCN(CCC)Cc1c(C(=O)N/N=C/c2ccc(C)o2)nnn1-c1nonc1N	9.7	-3.4	i	13.0*	5.7	2.8	14.2
C=C1C2(C(=O)Nc3ccc(SC(F)F)cc3)CCC(C2)C1(C)C (centres undefined)	41.8	-0.1	i	16.6*	-4.2	0.2	6.1
CC(=O)Nc1cccc(-c2ccnc3c2CC(C(=O)Nc2cccc(NS(C)(=O)=O)c2)O3)c1 (centres undefined)	-5.3	-1.3	i	0.3	5.5	.	.
COc1cc(C2NC(=O)c3ccccc3O2)cc(OC)c1OC (centres undefined)	1.0	0.0	i	0.2	4.9	.	.
COc1cc(NC(=O)c2ccco2)c(C(=O)OCC(=O)Nc2ncc(Cl)cc2Cl)cc1OC	-8.7	1.7	i	17.8*	0.9	0.3	2.5
COc1ccc(C(=O)N2CCCC(c3cc(C(=O)Nc4ccccc4)no3)C2)cc1 (centres undefined)	3.8	-3.5	i	-0.9	-2.8	.	.
COc1ccc(C(=O)N/N=C(\C)CC(=O)Nc2ccccn2)cc1OC	-3.7	-25.0	i	0.1	9.6	.	.
Cc1cc(C=C2C(=O)c3ccccc3C2=O)c(C)n1C	14.6	1.2	i	20.8*	-6.1	-0.2	9.7
Cc1cccc2sc(N(CCCN(C)C)C(=O)c3ccc(Cl)s3)nc12	2.7	-5.2	i	10.5*	-0.1	4.3	6.1
COc1cccc(NC(=S)N(CCc2c(C)[nH]c3ccc(C)cc23)Cc2cccs2)c1	22.2	-8.0	i	1.2	1.4	.	.
O=C(Nc1ccc(O)c(-c2nc3ccccc3s2)c1)c1cccs1	3.8	-4.1	i	24.5*	6.0	7.6	-0.6
O=C(/C=C/c1ccc(Br)cc1)c1ccco1	-18.5	13.0	i	-3.1	-1.5	.	.
CC(C)c1ccccc1NS(=O)(=O)c1cccs1	-2.7	5.1	i	0.3	-3.3	.	.
Cc1cccc2sc(NC(=O)C3CCCN(S(=O)(=O)c4cccc5nonc45)C3)nc12 (centres undefined)	14.5	1.2	i	9.9*	5.8	2.7	7.0

Assay outcomes from PubChem.
